Results reported in ChEMBL document CHEMBL1122961 (J Med Chem, 1985).
Activity calls are given as the source filed them. The calls are words filed in the database; no cut-off is given here.

Columns and labels:
Rattus norvegicus [1] = experiment: In vivo inhibitory activity against ovum implantation in female rat after subcutaneous administration; assay type: functional; settings: sc, read-out: ID50 (the source's name)
Procedure, shortened: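 Adult proestrus Ivanovas female rats mated with fertile males; sperm-positive females randomised next morning (day 1), 4-10 per group. Single subcutaneous dose on day 5; killed day 12, uteri inspected for fetuses or implantation sites, absence counted as inhibition.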

[2] = biological target: Serotonin (5-HT) receptor; experiment: In vitro inhibitory activity against serotonin receptor from rat frontal cortex using [3H]spiperone as radioligand; assay type: tissue-based
[3] = biological target: T1, Adrenergic receptor alpha-1 (Rattus norvegicus, UniProt P15823+P23944+P43140); experiment: In vitro inhibitory activity against alpha-1 adrenergic receptor from whole rat brain using [3H]WB-4101 as radioligand
T1 sequence (P15823 whole entry): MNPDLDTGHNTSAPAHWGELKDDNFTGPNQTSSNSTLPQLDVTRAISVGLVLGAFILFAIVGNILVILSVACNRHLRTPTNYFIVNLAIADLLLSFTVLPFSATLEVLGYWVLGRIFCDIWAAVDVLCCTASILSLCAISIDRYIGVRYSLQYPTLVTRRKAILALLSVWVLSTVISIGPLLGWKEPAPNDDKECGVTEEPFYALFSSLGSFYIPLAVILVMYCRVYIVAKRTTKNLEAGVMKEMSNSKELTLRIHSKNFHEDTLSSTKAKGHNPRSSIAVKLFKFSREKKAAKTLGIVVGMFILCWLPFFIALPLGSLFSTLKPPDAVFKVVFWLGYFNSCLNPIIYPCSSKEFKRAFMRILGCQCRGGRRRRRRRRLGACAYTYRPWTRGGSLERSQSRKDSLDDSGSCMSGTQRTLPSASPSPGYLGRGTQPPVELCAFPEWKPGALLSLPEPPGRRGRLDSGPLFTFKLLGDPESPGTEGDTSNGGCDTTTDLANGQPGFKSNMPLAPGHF
T1 sequence (P23944 whole entry): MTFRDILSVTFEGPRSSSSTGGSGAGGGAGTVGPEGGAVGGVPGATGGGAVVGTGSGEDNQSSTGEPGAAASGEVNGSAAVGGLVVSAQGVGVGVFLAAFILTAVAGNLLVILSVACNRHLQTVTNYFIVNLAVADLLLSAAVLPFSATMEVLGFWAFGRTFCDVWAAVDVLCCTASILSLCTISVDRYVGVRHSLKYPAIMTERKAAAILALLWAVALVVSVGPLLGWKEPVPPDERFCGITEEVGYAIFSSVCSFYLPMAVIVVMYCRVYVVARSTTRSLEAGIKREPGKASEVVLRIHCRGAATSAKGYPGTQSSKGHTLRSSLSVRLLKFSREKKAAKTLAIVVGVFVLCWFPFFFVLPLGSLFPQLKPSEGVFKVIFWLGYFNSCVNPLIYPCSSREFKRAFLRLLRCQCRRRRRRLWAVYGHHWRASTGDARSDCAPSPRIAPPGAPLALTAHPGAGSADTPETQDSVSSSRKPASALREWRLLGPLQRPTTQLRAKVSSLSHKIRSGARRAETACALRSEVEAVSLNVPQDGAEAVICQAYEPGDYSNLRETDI
T1 sequence (P43140 whole entry): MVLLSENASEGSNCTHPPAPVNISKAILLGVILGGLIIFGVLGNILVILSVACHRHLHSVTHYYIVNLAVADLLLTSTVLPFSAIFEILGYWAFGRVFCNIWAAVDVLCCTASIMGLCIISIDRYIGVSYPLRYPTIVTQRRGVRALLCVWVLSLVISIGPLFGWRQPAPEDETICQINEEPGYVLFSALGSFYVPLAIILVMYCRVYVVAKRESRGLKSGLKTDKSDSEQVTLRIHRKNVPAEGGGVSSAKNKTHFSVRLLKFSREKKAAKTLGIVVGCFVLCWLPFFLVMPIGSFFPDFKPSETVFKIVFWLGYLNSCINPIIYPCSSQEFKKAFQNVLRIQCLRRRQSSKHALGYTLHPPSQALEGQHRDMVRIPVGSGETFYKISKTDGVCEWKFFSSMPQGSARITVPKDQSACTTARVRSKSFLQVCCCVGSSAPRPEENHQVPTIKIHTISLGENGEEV
Procedure, shortened: (§1)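 Displacement binding on brain homogenates as earlier described; four to six test concentrations typically, each incubated in triplicate. IC50 in nM derived by appropriately weighted regression analysis.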

Dopamine receptor [4] = biological target: T2, Dopamine receptor (Bos taurus, UniProt Q95136+P20288); experiment: In vitro inhibitory activity against dopamine receptor from calf caudate using [3H]spiperone as radioligand; assay type: protein assay; procedure, shortened: as §1
Dopamine receptor [5] = biological target: T2, Dopamine receptor; experiment: In vitro inhibitory activity against dopamine receptor from calf caudate using [3H]dopamine as radioligand; assay type: protein assay; procedure, shortened: as §1
Rattus norvegicus [6] = experiment: In vivo inhibitory activity against basal prolactin in male rat after subcutaneous administration; assay type: functional; settings: sc, read-out: ID50 (the source's name)
Procedure, shortened: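 Male rats given one subcutaneous injection and decapitated 4 h later; trunk blood serum collected. One to three groups of three rats per dose, sera of three rats pooled equally. Prolactin measured by double-antibody RIA, expressed against NIH rat Prl RP-1 standard. Dose giving 50% serum prolactin reduction estimated graphically.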

Rattus norvegicus [7] = experiment: In vivo inhibitory against lactation in female rat after peroral administration; assay type: functional; settings: po, read-out: ID50 (the source's name)
Procedure, shortened: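 […] rats dosed once daily from day 5 to 8. Nursing behaviour checked daily; dams losing more than two pups excluded.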

[8] = biological target: T3, Adrenergic receptor alpha-2 (Rattus norvegicus, UniProt P22086+P19328+P22909); experiment: In vitro inhibitory activity against alpha-2 adrenergic receptor from rat brain minus cerebellum using [3H]clonidine as radioligand; assay type: tissue-based; procedure, shortened: as §1
T3 sequence (P22086 whole entry): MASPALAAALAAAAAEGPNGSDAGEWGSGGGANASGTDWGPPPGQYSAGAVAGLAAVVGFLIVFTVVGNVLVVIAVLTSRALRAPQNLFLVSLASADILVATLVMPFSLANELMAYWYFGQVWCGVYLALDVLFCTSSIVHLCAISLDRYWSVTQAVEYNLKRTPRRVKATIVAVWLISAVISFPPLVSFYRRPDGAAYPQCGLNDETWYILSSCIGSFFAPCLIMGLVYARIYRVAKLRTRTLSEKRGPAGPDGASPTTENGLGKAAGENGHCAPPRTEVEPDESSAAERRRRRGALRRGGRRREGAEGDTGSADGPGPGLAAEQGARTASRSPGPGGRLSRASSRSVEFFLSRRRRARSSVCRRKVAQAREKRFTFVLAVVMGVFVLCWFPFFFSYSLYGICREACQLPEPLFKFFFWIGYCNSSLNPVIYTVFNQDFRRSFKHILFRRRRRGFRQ
T3 sequence (P19328 whole entry): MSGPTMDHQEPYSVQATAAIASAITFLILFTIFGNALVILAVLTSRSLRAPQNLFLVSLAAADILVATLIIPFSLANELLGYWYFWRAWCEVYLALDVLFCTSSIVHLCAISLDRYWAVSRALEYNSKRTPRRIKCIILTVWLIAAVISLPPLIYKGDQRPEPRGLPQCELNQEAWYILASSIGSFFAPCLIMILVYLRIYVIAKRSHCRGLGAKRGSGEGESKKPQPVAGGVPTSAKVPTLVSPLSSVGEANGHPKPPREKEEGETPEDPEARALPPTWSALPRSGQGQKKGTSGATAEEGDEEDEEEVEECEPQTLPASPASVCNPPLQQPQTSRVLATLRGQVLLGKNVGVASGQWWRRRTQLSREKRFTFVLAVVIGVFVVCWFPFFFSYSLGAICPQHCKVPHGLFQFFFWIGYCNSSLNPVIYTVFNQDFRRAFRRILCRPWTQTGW
T3 sequence (P22909 whole entry): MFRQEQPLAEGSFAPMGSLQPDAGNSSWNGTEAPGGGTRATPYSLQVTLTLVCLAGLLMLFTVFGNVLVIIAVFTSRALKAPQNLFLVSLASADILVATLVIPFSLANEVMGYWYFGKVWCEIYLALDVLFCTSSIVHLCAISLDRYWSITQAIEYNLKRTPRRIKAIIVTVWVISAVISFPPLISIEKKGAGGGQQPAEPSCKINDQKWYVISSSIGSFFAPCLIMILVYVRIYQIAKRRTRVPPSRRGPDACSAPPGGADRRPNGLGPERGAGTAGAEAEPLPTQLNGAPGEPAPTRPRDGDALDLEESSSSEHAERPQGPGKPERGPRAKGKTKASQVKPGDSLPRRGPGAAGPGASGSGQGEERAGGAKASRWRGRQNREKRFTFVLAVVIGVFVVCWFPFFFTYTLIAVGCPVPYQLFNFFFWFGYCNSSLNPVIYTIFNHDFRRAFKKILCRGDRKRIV

[9] = biological target: Serotonin (5-HT) receptor; experiment: In vitro inhibitory activity against serotonin receptor from whole rat brain using [3H]5-HT as radioligand
Rattus norvegicus [10] = experiment: In vivo inhibitory activity against ovum implantation in female rat after subcutaneous administration; i = No effect; assay type: functional, organism-based
Procedure, shortened: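 Adult proestrus Ivanovas female rats paired with males of proven fertility; sperm-positive next morning (day 1), randomised 4-10 per group. Single sc dose on day 5; killed day 12, uteri inspected for fetuses or implantation sites, none counting as inhibited.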

Rattus norvegicus [11] = experiment: In vivo against inhibitory against lactation in female rat after peroral administration; i = No effect; assay type: functional, organism-based

SMILES	ED50 (Rattus norvegicus [1]) [mg/kg]	IC50 [2] [nM]	IC50 [3] [nM]	IC50 (Dopamine receptor [4]) [nM]	IC50 (Dopamine receptor [5]) [nM]	ED50 (Rattus norvegicus [6]) [mg/kg]	ED50 (Rattus norvegicus [7]) [mg/kg]	IC50 [8] [nM]	IC50 [9] [nM]	ID50 (Rattus norvegicus [10])	ID50 (Rattus norvegicus [11])
CCCN1C[C@@H](CSC)C[C@@H]2Cc3c(O)cccc3C[C@H]21	0.018	720	640	60	22	0.004	0.058	250	2000	–	–
CCCN1CC(NS(=O)(=O)N(CC)CC)CC2Cc3c(O)cccc3CC21 (stereo not drawn) [QUINAGOLIDE]	0.017	–	–	–	–	0.005	0.03	–	–	–	–
CCCN1C[C@H](CSC)C[C@@H]2c3cccc4[nH]cc(c34)C[C@H]21 [PERGOLIDE]	0.021	140	550	–	–	0.0013	–	–	385	–	–
CN1CCc2cccc3c2[C@H]1Cc1ccc(O)c(O)c1-3 [APOMORPHINE]	–	–	–	–	–	–	–	–	> 10000	inactive	inactive
CCN(CC)S(=O)(=O)N[C@H]1C[C@@H]2c3cccc4[nH]cc(c34)C[C@H]2N(C)C1 [ETISULERGINE]	0.028	–	–	–	–	–	0.19	–	> 5000	–	–
